# Insulin prom up: MIN6 insulin promoter up-regulation | MIN6 insulin promoter-GFP reporter, high-content imaging; hits give high values | hit rate 0.3% among 190,000 | z-score at 5 µM;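 active = z-score above 3 at 5 µM with at least 500 cells counted in the well; inconclusive = wells under 500 cells, flagged as cytotoxic or low count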
# SKKanGAS inh: blocks kanamycin growth of S. pyogenes SKKanGAS strain. BacTiter-Glo, 6 h. inhibition, % at 7.5 µM. hit rate 1.3% among 300,000. AID 1662;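 active = mean replicate score, as percent of positive control median, at least 50; inconclusive = mean below 50 but one replicate at or above 50; inactive = mean and every replicate below 50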;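 note: strain carries kanamycin resistance gene driven by streptokinase promoter and grows in 40 µg/ml kanamycin; loss of luminescence reflects streptokinase promoter inhibition or plain growth inhibition; 0% = median of DMSO wells and 100% = positive control at its reference dose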
# WT yeast gro inh: growth inhibition of WT yeast, mitochondrial fusion screen; mitochondrial fusion phenotypic screen, WT strain; inhibition, % at 10 µM; hit rate 2.1% among 190,000; in the data active = inhibition above about 58%; tested in S. cerevisiae
# Rad51 HR inh: blocks human Rad51 in homologous recombination | inhibition, % at 10 µM | Q06609 | hit rate 0.085% among 200,000 | hRad51 DNA strand exchange, fluorescence dequenching | AID 1385;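 active = inhibition above 40% at the single screening dose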;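 note: 0% = DMSO control wells and 100% = blanks with heterologous ssDNA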
#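 Assay system: Human Rad51 nucleoprotein filaments preassembled on unlabelled ssDNA | Reagent: Donor/quencher-labelled 47-bp dsDNA substrate | Doses: One concentration, 10 µM final | Times: 37 °C 15-min filament assembly, 30-min compound preincubation, 15-min exchange | Technique: Fluorescein emission 520 nm, excitation 485 nm | Benchmarks: Plate control and blank wells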
# KCC2 mod: KCC2 (human) Cl- transport modulation | hit rate 2.2% among 190,000 | Q9H2X9 | KCC2 cells, thallium flux FluoZin-2 fluorescence | AID 1456 | B-score of Tl+ flux slope (higher = more flux/activation; lower = inhibition) at 10 µM;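 active = thallium flux slope and its plate-corrected score both differing from the plate sample mean at a set confidence after two filtering rounds, in either direction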;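 note: slope of fluorescence scaled to starting intensity during 10 to 20 s after thallium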
# Target sequence (Q9H2X9 whole entry, looked up): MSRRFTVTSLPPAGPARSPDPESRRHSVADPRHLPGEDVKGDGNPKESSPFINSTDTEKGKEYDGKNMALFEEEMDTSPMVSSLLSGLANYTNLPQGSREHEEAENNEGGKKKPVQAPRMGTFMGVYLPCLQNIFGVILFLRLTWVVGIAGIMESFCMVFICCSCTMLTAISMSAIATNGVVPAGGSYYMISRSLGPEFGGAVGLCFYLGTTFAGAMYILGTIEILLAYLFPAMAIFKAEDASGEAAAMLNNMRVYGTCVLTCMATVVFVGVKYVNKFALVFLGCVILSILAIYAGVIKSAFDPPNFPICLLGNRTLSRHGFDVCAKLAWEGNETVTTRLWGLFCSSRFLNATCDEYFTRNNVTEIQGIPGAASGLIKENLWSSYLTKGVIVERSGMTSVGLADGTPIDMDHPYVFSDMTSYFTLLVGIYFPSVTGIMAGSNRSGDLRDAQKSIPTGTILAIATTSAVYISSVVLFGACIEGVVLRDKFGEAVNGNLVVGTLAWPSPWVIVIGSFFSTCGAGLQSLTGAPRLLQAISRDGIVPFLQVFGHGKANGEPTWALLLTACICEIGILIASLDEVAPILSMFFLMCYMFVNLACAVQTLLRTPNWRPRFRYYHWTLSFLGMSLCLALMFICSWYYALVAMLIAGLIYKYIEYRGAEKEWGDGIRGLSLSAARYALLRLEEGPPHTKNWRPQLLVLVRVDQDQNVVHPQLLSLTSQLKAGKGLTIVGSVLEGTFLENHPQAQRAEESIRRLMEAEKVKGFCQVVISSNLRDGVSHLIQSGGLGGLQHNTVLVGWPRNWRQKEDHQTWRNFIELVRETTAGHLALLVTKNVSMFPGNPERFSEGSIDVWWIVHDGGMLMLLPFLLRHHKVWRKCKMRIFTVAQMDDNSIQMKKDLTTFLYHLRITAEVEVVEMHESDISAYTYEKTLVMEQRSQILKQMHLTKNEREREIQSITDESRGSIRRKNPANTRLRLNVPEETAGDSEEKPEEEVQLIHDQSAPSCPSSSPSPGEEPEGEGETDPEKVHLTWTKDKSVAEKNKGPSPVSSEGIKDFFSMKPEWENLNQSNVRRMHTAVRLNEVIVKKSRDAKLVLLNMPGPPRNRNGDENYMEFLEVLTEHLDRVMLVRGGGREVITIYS
# Autophagy mod: modulators of autophagy | MEF GFP-LC3 puncta imaging; test concentration mostly 10 µM | AID 463193 | calls only at 10 µM (by protocol) | hit rate 0.98% among 190,000;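 active = percentage of spot-positive cells more than 3 SD above its plate mean, without a fluorescence outlier flag or 80% toxicity; inconclusive = no clear call, values can overlap the other calls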;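 note: spot-positive cell cutoff set from DMSO-treated cells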
# * = called active by the depositor; i = inactive; ? = inconclusive; . = not tested or not shown; + = active, no number. This is a sample that favours compounds with a hit; in the whole collection about 4.2% have one here.
SMILES,Insulin prom up,SKKanGAS inh,WT yeast gro inh,Rad51 HR inh,KCC2 mod,Autophagy mod
COc1ccc(OC)c(NC(=O)C(=O)NNC(=O)COc2ccc(Br)cc2C)c1,0.4,121*,2,0,91*,i
COc1ccc(C(=O)C2CCCN(Cc3cccc4c3OCO4)C2)cc1OC (stereo not drawn),0.47,9,4,9,-0.47,i
COc1ccc(N2CCN(C(c3ccc4ncccc4c3)c3nnnn3C(C)C)CC2)cc1 (stereo not drawn),-0.62,-3,.,4,-0.14,.
Cc1ccc(S(=O)(=O)N2CCN(c3ccnc4cc(Cl)ccc34)CC2)cc1,-1.1,25,65*,.,-0.58,i
CN(C)CCCNC(NC(=O)/C=C/c1ccccc1)C(Cl)(Cl)Cl (stereo not drawn),-0.54,-4,.,-3,0.021,.
C(=C\c1ccccn1)/c1cccnc1,-0.08,-1,.,6,-0.9,.
CC(C)OC(=O)c1cccc2c1C(=O)c1ccccc1-2,1.4,-17,.,2,-1.7,.
Cc1ccccc1-n1c(C)cc(/C=N/Nc2ccc([N+](=O)[O-])cn2)c1C,0.2,-4,-3,-41,-0.053,+
COc1ccc(C(C(=O)NCc2ccccc2)N(Cc2ccco2)C(=O)c2snc(C(N)=O)c2N)cc1 (stereo not drawn),.,7,.,.,.,.
Cc1cc(-c2ccccc2)n[nH]1,0.39,3,5,-2,1.4,i
COc1ccc(/C=C/C(=O)NC(=S)NNC(=O)c2cc(OC)c(OC)c(OC)c2)cc1OC,0.61,89*,.,-32,-0.42,.
COc1ccc2nc(-n3c(O)c(C4=c5ccccc5=NC4=O)[nH]c3=S)sc2c1,-0.59,104*,26,-5,0.01,i
COc1ccc(Cc2nc(C(=O)Nc3ccc(Cl)cc3)cs2)cc1,-0.58,9,54,5,.,i
Cc1ccc2[nH]c(=O)cc(C(=O)OC(C)C)c2c1,-0.33,-3,0,-2,.,i
C=CCn1c(O)c(N=NC(=O)OC(C)(C)C)c2ccccc21,-0.43,-2,2,2,17*,i
CC1=C(C(=O)Nc2cccc(C(=O)NCc3ccccc3C)c2)SCCO1,.,-2,.,.,.,.
Cn1c(COc2ccccc2O)[n+](C)c2ccccc21,.,4,.,.,.,.
Oc1c(Cl)cc(CN2CCCCC2)c2cccnc12,.,24,.,.,.,.
O=C(NNC(=S)NC(=O)c1ccco1)c1ccc(NC(=O)c2ccccc2)cc1,0.17,61*,-27,6,-0.57,i
Cc1ccc(N2CC(O)=C(c3nc4ccccc4c(=O)[nH]3)C2=N)cc1C,1.4,17,2,-34,0.27,+
CC(C)(C)Sc1ccccc1S(=O)(=O)C(C)(C)C,-0.21,8,.,7,-1.2,.
Cc1cc(=O)n(C)c2ccc(S(=O)(=O)N3CCOCC3)cc12,.,5,.,.,.,.
Cc1nn(Cc2c(Cl)cccc2Cl)c(C)c1NC(=O)c1cn(-c2ccccc2)nc1-c1ccccc1,-2.1,63*,7,.,.,i
O=C(Nc1nc(-c2cccs2)c(-c2ccccc2)s1)c1ccco1,-0.12,52*,9,-2,.,i
N#Cc1c(N)nc2c(c1-c1ccc3c(c1)OCO3)CCc1ccccc1-2,0.16,34,62*,1,-2,i
SMILES,Insulin prom up,SKKanGAS inh,WT yeast gro inh,Rad51 HR inh,KCC2 mod,Autophagy mod
Cc1ccc(NC(=O)CCNS(=O)(=O)c2cccc3nsnc23)cc1F,.,2,.,.,.,.
CCCn1c(NC(=O)c2cccc(C)c2C)nc2ccccc21,-1.1,52*,42,6,2.5,i
OCCC1CN(Cc2cccc3c2OCO3)CCN1C1CCCC1 (stereo not drawn),.,-7,6,4,0.19,i
CCCOc1ccc(C2=CSC3=NCCN23)cc1[N+](=O)[O-],.,2,.,.,.,.
c1ccc(-c2csc3ncnc(N4CCc5ccccc5C4)c23)cc1,0.23,89*,70*,21,-0.68,i
CCC(C)Sc1cc(-c2nc3ccc(C)cn3c2NCc2ccccc2)ccc1OC (stereo not drawn),.,74*,.,.,.,.
O=C(O)c1ccccc1Sc1ncnc2sc3c(c12)CCC3,0.1,0,-19,1,-1.3,i
O=C(NNC(=S)NC(=O)c1ccccc1[N+](=O)[O-])c1ccccc1Cl,-0.26,1,-19,1,0.11,i

# High-throughput results: PubChem, several laboratories
